Columns and labels:
[1] = Growth inhibition of human U373 cells after 72 hrs by MTT assay; type: functional, cell-based, U-373MG ATCC; conditions: U373 MG
In short: (§1)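 Glioma lines were grown in RPMI with 10% heat-inactivated FCS, 4 mM glutamine, gentamicin and penicillin-streptomycin. Cells were plated for 24 h at 10,000–40,000 cells/mL, then exposed to compound for 72 h. MTT reduction to formazan was read at 570 nm (reference 630 nm). Six replicates were run.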

[2] = tested on: T98G; assay: Growth inhibition of human T98G cells after 72 hrs by MTT assay; type: functional, cell-based; in short: as §1
[3] = Growth inhibition of human Hs683 cells after 72 hrs by MTT assay; type: functional, cell-based; conditions: Hs 683, 72 h; in short: as §1
[4] = tested on: B16-F10; assay: Growth inhibition of mouse B16F10 cells after 72 hrs by MTT assay; type: functional, cell-based; conditions: B16-F10, 72 h

| IC50 [4] | SMILES | IC50 [1] | IC50 [2] | IC50 [3] |
| --- | --- | --- | --- | --- |
|  | O=[N+]([O-])c1cccc(NC(=S)NCc2cccc(Cl)c2)c1 | 32 µM | 61 µM | 41 µM |
|  | CC1(C)CC(NC(=S)NCc2ccccc2)c2cc(F)ccc2O1 (configuration not stated) | 27 µM | 40 µM | 25 µM |
|  | CC1(C)CC(NC(=S)Nc2ccccc2)c2cc(Cl)ccc2O1 (configuration not stated) | 46 µM | 37 µM | 32 µM |
|  | CC1(C)CC(NC(=O)Nc2ccccc2)c2cc(Cl)ccc2O1 (configuration not stated) | 68 µM | 34 µM | 33 µM |
| 258 µM | Cn1nnc2c(C(N)=O)ncn2c1=O [TEMOZOLOMIDE] | 220 µM | 879 µM | 956 µM |
|  | CC1(C)CC(NC(=S)NCc2ccccc2)c2cc(Cl)ccc2O1 (configuration not stated) | 64 µM | 99 µM | 43 µM |
|  | CC1(C)CC(NC(=O)NCc2ccccc2)c2cc(Cl)ccc2O1 (configuration not stated) | 66 µM | 15 µM | 47 µM |
|  | CC1(C)CC(NC(=O)Nc2ccc(Cl)cc2)c2cc(F)ccc2O1 (configuration not stated) | 24 µM | 30 µM | 25 µM |
|  | CC1(C)CC(NC(=O)NCc2ccccc2)c2cc(Br)ccc2O1 (configuration not stated) | 27 µM | 38 µM | 38 µM |
|  | CCOC(=O)NC1CC(C)(C)Oc2ccc(Cl)cc21 (configuration not stated) | > 100 µM |  |  |
|  | CC1(C)CC(NC(=O)NS(=O)(=O)c2ccccc2)c2cc(Cl)ccc2O1 (configuration not stated) | 96 µM | > 100 µM | > 100 µM |
|  | COc1ccccc1NC(=S)NC1CC(C)(C)Oc2ccc(Br)cc21 (configuration not stated) | 22 µM | 42 µM | 40 µM |
|  | COc1ccc(NC(=S)NC2CC(C)(C)Oc3ccc(Br)cc32)cc1 (configuration not stated) | 40 µM | 33 µM | 29 µM |
|  | CC1(C)CC(NC(=O)Nc2cccc(Cl)c2)c2cc(F)ccc2O1 (configuration not stated) | 39 µM | 45 µM | 38 µM |
|  | O=[N+]([O-])c1ccc(NC(=S)NCc2cccc(Cl)c2)cc1 | 27 µM | 20 µM | 27 µM |
|  | CC1(C)CC(NC(=S)NCc2ccccc2)c2cc(Br)ccc2O1 (configuration not stated) | 29 µM | 54 µM | 34 µM |

| IC50 [4] | SMILES | IC50 [1] | IC50 [2] | IC50 [3] |
| --- | --- | --- | --- | --- |
|  | O=[N+]([O-])c1cccc(NC(=S)NC2CCOc3ccc(Cl)cc32)c1 (configuration not stated) | 8 µM | 10 µM | 7 µM |
|  | CC1(C)CC(NC(=O)Nc2ccccc2Cl)c2cc(F)ccc2O1 (configuration not stated) | 40 µM | 27 µM | 29 µM |
|  | CCNC(=O)NC1CC(C)(C)Oc2ccc(Cl)cc21 (configuration not stated) | > 100 µM |  |  |
|  | COc1cccc(NC(=S)NC2CC(C)(C)Oc3ccc(Br)cc32)c1 (configuration not stated) | 66 µM | 87 µM | 81 µM |
|  | CC(C)NC(=O)NC1CC(C)(C)Oc2ccc(Cl)cc21 (configuration not stated) | 62 µM | > 100 µM | 85 µM |
|  | CC1(C)CC(NC(=O)Nc2cccc(Cl)c2)c2cc(Br)ccc2O1 (configuration not stated) | 69 µM | 67 µM | 61 µM |
|  | CC(=O)NC1CC(C)(C)Oc2ccc(Cl)cc21 (configuration not stated) | > 100 µM |  |  |
|  | CC1(C)CC(NC(=O)NCc2ccccc2)c2cc(F)ccc2O1 (configuration not stated) | 11 µM | 49 µM | 19 µM |
|  | CC(C)NC1=NS(=O)(=O)c2cc(F)c(Cl)cc2N1 | > 100 µM |  |  |
|  | COc1ccc(Cl)cc1CNC(=S)Nc1cccc([N+](=O)[O-])c1 | 32 µM |  | 23 µM |
|  | CC(C)NC(=S)NC1CC(C)(C)Oc2ccc(Cl)cc21 (configuration not stated) | 57 µM | 91 µM | 34 µM |
|  | CCNC(=S)NC1CC(C)(C)Oc2ccc(Cl)cc21 (configuration not stated) | 96 µM | > 100 µM | 72 µM |
|  | O=[N+]([O-])c1ccc(NC(=S)NC2CCOc3ccc(Cl)cc32)cc1 (configuration not stated) | 8 µM | 12 µM | 6 µM |
|  | CCC(C)(C)NC1=NS(=O)(=O)c2cc(Cl)ccc2N1 | > 100 µM |  |  |
|  | COc1ccc(Cl)cc1CNC(=S)Nc1ccc([N+](=O)[O-])cc1 | 22 µM | 35 µM | 15 µM |
| 35 µM | CC1(C)CC(NC(=S)Nc2cccc(C#N)c2)c2cc(F)ccc2O1 (configuration not stated) | 30 µM | 39 µM | 33 µM |

Reference: ChEMBL document CHEMBL2040777, “N-Aryl-N'-(chroman-4-yl)ureas and thioureas display in vitro anticancer activity and selectivity on apoptosis-resistant glioblastoma cells: screening, synthesis of simplified derivatives, and structure-activity relationship analysis” (Eur J Med Chem, 2012)
